# Source: ChEMBL document CHEMBL3758117, “Discovery of indeno[1,2-b]quinoxaline derivatives as potential anticancer agents” (Eur J Med Chem, 2016)
# Activity calls are given as the source filed them. The rule behind the calls is not given here.
# Tested on: Escherichia coli
# Assay: Binding affinity to Escherichia coli negative supercoiled pBR322 DNA at 10 uM after 12 hrs by ethidium bromide staining based agarose gel electrophoresis
# Details: not given
# Method in brief: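 Negatively supercoiled pBR322 (400 ng) in TE buffer pH 8.0 was incubated with compound at 10 μM for 12 h at room temperature. Loading buffer with sarkosyl was added. Samples were run on 1% agarose at 6 V/cm for 2.5 h in TAE pH 8.5, stained with ethidium bromide and photographed under UV.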
row,SMILES,Activity
1,CN(C)CCCO/N=C1\c2ccccc2-c2nc3c(C(=O)NCCN4CCCC4)cccc3nc21.Cl,Active
2,CN(C)CCCO/N=C1\c2ccccc2-c2nc3c(CN4CCCC4)cccc3nc21.Cl,Active
3,CN(C)CCCO/N=C1\c2ccccc2-c2nc3c(C(=O)NCCN4CCOCC4)cccc3nc21.Cl,Active

# Tested on: MDA-MB-231
# Assay: Antiproliferative activity against human MDA-MB-231 cells after 72 hrs by XTT assay
# Assay type: functional, cell-based
# Details: MDA-MB-231, 72 h
# Method in brief: (§1)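 Cells kept as monolayers in DMEM with 10% FBS, penicillin, streptomycin and amphotericin at 37°C, 5% CO2. Seeded at 5 x 10³ cells/well and exposed to compound for 72 h in medium with 10% FBS. XTT plus electron-coupling reagent added, 4 h at 37°C, absorbance read at 492 nm. Percent of control growth uses mean absorbance (n = 3). The 50% value is taken from the linear portion of the curve.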
row,SMILES,IC50
1,CN(C)CCCO/N=C1\c2ccccc2-c2nc3c(C(=O)NCCN4CCCC4)cccc3nc21.Cl,450 nM
2,CN(C)CCCO/N=C1\c2ccccc2-c2nc3c(CN4CCCC4)cccc3nc21.Cl,680 nM
3,CN(C)CCCO/N=C1\c2ccccc2-c2nc3c(C(=O)NCCN4CCOCC4)cccc3nc21.Cl,990 nM

# Tested on: not listed separately
# Assay: Antiproliferative activity against human H1299 cells after 72 hrs by XTT assay
# Assay type: functional, cell-based
# Details: NCI-H1299, 72 h
# Method in brief: as §1
row,SMILES,IC50
1,CN(C)CCCO/N=C1\c2ccccc2-c2nc3c(C(=O)NCCN4CCCC4)cccc3nc21.Cl,5690 nM
2,CN(C)CCCO/N=C1\c2ccccc2-c2nc3c(CN4CCCC4)cccc3nc21.Cl,920 nM
3,CN(C)CCCO/N=C1\c2ccccc2-c2nc3c(C(=O)NCCN4CCOCC4)cccc3nc21.Cl,9690 nM

# Tested on: not listed separately
# Assay: Antiproliferative activity against human PC3 cells after 72 hrs by XTT assay
# Assay type: functional, cell-based
# Details: PC-3, 72 h
# Method in brief: as §1
row,SMILES,IC50
1,CN(C)CCCO/N=C1\c2ccccc2-c2nc3c(C(=O)NCCN4CCCC4)cccc3nc21.Cl,680 nM
2,CN(C)CCCO/N=C1\c2ccccc2-c2nc3c(CN4CCCC4)cccc3nc21.Cl,780 nM
3,CN(C)CCCO/N=C1\c2ccccc2-c2nc3c(C(=O)NCCN4CCOCC4)cccc3nc21.Cl,9780 nM

# Tested on: not listed separately
# Assay: Antiproliferative activity against human HuH7 cells after 72 hrs by XTT assay
# Assay type: functional, cell-based
# Details: Huh-7, 72 h
# Method in brief: as §1
row,SMILES,IC50
1,CN(C)CCCO/N=C1\c2ccccc2-c2nc3c(C(=O)NCCN4CCCC4)cccc3nc21.Cl,820 nM
2,CN(C)CCCO/N=C1\c2ccccc2-c2nc3c(CN4CCCC4)cccc3nc21.Cl,320 nM
3,CN(C)CCCO/N=C1\c2ccccc2-c2nc3c(C(=O)NCCN4CCOCC4)cccc3nc21.Cl,5940 nM

# Tested on: MRC5
# Assay: Antiproliferative activity against human MRC5 cells after 72 hrs by XTT assay
# Assay type: cell-based
# Details: MRC5, 72 h
# Method in brief: as §1
row,SMILES,IC50
1,CN(C)CCCO/N=C1\c2ccccc2-c2nc3c(C(=O)NCCN4CCCC4)cccc3nc21.Cl,7890 nM
2,CN(C)CCCO/N=C1\c2ccccc2-c2nc3c(CN4CCCC4)cccc3nc21.Cl,900 nM
3,CN(C)CCCO/N=C1\c2ccccc2-c2nc3c(C(=O)NCCN4CCOCC4)cccc3nc21.Cl,11500 nM

# Tested on: MRC5
# Assay: Selectivity index, ratio of IC50 for human MRC5 cells to IC50 for human MDA-MB-231 cells
# Assay type: functional
# Details: not given
row,SMILES,Ratio IC50
1,CN(C)CCCO/N=C1\c2ccccc2-c2nc3c(C(=O)NCCN4CCCC4)cccc3nc21.Cl,17.53
2,CN(C)CCCO/N=C1\c2ccccc2-c2nc3c(CN4CCCC4)cccc3nc21.Cl,1.32
3,CN(C)CCCO/N=C1\c2ccccc2-c2nc3c(C(=O)NCCN4CCOCC4)cccc3nc21.Cl,11.63

# Tested on: not listed separately
# Assay: Selectivity index, ratio of IC50 for human MRC5 cells to IC50 for human H1299 cells
# Assay type: functional
# Details: not given
row,SMILES,Ratio IC50
1,CN(C)CCCO/N=C1\c2ccccc2-c2nc3c(C(=O)NCCN4CCCC4)cccc3nc21.Cl,1.39
2,CN(C)CCCO/N=C1\c2ccccc2-c2nc3c(CN4CCCC4)cccc3nc21.Cl,0.98
3,CN(C)CCCO/N=C1\c2ccccc2-c2nc3c(C(=O)NCCN4CCOCC4)cccc3nc21.Cl,1.19

# Tested on: MRC5
# Assay: Selectivity index, ratio of IC50 for human MRC5 cells to IC50 for human PC3 cells
# Assay type: functional
# Details: not given
row,SMILES,Ratio IC50
1,CN(C)CCCO/N=C1\c2ccccc2-c2nc3c(C(=O)NCCN4CCCC4)cccc3nc21.Cl,11.6
2,CN(C)CCCO/N=C1\c2ccccc2-c2nc3c(CN4CCCC4)cccc3nc21.Cl,1.15
3,CN(C)CCCO/N=C1\c2ccccc2-c2nc3c(C(=O)NCCN4CCOCC4)cccc3nc21.Cl,1.18

# Tested on: Huh-7
# Assay: Selectivity index, ratio of IC50 for human MRC5 cells to IC50 for human HuH7 cells
# Assay type: functional
# Details: not given
row,SMILES,Ratio IC50
1,CN(C)CCCO/N=C1\c2ccccc2-c2nc3c(C(=O)NCCN4CCCC4)cccc3nc21.Cl,9.62
2,CN(C)CCCO/N=C1\c2ccccc2-c2nc3c(CN4CCCC4)cccc3nc21.Cl,2.81
3,CN(C)CCCO/N=C1\c2ccccc2-c2nc3c(C(=O)NCCN4CCOCC4)cccc3nc21.Cl,1.94

# Molecular target: T1, DNA topoisomerase 1 (Homo sapiens) (UniProt P11387)
# T1 sequence (whole entry): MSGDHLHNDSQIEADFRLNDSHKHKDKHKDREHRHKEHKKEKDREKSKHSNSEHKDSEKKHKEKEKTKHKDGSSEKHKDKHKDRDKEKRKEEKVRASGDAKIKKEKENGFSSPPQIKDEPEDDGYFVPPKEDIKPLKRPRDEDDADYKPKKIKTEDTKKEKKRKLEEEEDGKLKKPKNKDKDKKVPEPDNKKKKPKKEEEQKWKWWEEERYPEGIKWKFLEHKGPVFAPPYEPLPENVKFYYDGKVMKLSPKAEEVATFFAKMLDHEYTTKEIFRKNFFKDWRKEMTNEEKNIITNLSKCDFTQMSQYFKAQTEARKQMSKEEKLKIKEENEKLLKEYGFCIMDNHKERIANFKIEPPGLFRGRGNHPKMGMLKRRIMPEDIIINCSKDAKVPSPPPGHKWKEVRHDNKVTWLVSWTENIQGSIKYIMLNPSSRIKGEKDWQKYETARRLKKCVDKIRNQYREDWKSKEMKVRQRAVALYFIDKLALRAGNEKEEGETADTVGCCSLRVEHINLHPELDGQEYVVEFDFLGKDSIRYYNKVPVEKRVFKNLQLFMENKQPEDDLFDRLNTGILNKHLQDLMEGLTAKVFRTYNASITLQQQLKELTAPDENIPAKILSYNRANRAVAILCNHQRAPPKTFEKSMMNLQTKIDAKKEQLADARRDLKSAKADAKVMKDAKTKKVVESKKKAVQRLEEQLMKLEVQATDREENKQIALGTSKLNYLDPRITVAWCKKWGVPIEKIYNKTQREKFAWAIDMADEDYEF
# Assay: Inhibition of human DNA topoisomerase 1-mediated relaxation of supercoiled pBR322 DNA at 100 uM after 30 mins by ethidium bromide staining based agarose gel electrophoresis
# Details: not given
# Method in brief: (§2)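 Human topo I or topo II (2 units) was reacted with 0.2 μg supercoiled pBR322 in 20 μl Tris-HCl pH 7.5 containing KCl, DTT, EDTA, MgCl2 and BSA, with DMSO held at 0.5%, for 30 min at 37°C. The reaction was stopped with SDS. Samples were run on 1% agarose in Tris-acetate/EDTA at 1.5 V/cm for 2-3 h and stained with ethidium bromide. Relaxation was quantified by densitometry of the supercoiled band area.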
row,SMILES,topoisomerase 1 inhibition (active/inactive)
1,CN(C)CCCO/N=C1\c2ccccc2-c2nc3c(C(=O)NCCN4CCCC4)cccc3nc21.Cl,Active
2,CN(C)CCCO/N=C1\c2ccccc2-c2nc3c(CN4CCCC4)cccc3nc21.Cl,Active
3,CN(C)CCCO/N=C1\c2ccccc2-c2nc3c(C(=O)NCCN4CCOCC4)cccc3nc21.Cl,Active

# Molecular target: T1, DNA topoisomerase 1 (Homo sapiens)
# Assay: Inhibition of human DNA topoisomerase 1-mediated relaxation of supercoiled pBR322 DNA at 10 uM after 30 mins by ethidium bromide staining based agarose gel electrophoresis
# Details: not given
# Method in brief: as §2
row,SMILES,inhibition
1,CN(C)CCCO/N=C1\c2ccccc2-c2nc3c(C(=O)NCCN4CCCC4)cccc3nc21.Cl,Active
2,CN(C)CCCO/N=C1\c2ccccc2-c2nc3c(CN4CCCC4)cccc3nc21.Cl,Active
3,CN(C)CCCO/N=C1\c2ccccc2-c2nc3c(C(=O)NCCN4CCOCC4)cccc3nc21.Cl,Active

# Molecular target: DNA topoisomerase 2-alpha (Homo sapiens) (UniProt P11388)
# Assay: Inhibition of human DNA topoisomerase 2-mediated relaxation of supercoiled pBR322 DNA at 100 uM after 30 mins by ethidium bromide staining based agarose gel electrophoresis
# Details: not given
# Method in brief: as §2
# DNA topoisomerase 2-alpha (Homo sapiens), sequence (P11388 whole entry): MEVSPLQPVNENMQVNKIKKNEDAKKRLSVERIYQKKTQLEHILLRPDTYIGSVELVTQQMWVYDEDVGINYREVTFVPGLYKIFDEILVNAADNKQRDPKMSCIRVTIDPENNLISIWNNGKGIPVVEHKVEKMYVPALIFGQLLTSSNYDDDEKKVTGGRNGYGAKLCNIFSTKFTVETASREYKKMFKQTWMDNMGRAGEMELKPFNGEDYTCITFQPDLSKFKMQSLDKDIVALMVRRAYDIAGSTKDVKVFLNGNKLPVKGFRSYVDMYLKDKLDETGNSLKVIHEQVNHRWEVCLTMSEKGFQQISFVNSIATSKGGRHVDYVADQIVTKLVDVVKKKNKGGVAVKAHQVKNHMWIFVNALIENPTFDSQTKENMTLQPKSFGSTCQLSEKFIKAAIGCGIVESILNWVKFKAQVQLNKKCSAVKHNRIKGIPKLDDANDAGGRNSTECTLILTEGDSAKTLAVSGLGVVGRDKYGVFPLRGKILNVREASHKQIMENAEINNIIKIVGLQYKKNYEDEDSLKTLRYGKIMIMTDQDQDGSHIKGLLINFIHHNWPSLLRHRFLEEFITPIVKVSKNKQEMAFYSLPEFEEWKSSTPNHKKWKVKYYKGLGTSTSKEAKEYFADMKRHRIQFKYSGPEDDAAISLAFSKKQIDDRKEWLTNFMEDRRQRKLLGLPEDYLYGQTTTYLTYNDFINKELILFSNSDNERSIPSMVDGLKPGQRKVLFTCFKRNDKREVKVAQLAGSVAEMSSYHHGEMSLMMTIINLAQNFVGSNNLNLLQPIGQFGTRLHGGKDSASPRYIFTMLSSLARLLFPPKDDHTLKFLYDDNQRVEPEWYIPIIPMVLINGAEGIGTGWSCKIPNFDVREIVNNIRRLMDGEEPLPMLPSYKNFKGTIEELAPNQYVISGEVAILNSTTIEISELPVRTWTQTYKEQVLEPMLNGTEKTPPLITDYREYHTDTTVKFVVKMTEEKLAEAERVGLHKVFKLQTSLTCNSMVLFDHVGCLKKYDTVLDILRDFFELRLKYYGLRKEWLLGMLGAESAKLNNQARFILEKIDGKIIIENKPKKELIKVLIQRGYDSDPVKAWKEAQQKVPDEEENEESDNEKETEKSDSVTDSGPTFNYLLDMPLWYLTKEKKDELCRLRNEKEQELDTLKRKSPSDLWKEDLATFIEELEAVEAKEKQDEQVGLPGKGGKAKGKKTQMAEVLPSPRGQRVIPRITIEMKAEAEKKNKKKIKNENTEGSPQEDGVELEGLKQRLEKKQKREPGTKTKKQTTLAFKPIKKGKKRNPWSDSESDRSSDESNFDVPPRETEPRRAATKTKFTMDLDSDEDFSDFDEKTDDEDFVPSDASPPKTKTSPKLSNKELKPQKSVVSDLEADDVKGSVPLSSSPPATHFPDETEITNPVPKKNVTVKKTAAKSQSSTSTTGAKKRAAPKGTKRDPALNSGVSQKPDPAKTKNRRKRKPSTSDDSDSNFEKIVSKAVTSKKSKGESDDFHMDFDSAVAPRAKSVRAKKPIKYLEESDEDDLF
row,SMILES,inhibition call (active/not active)
1,CN(C)CCCO/N=C1\c2ccccc2-c2nc3c(C(=O)NCCN4CCCC4)cccc3nc21.Cl,Active
2,CN(C)CCCO/N=C1\c2ccccc2-c2nc3c(CN4CCCC4)cccc3nc21.Cl,Active
3,CN(C)CCCO/N=C1\c2ccccc2-c2nc3c(C(=O)NCCN4CCOCC4)cccc3nc21.Cl,Active

# Molecular target: DNA topoisomerase 2-alpha (Homo sapiens) (UniProt P11388)
# Assay: Inhibition of human DNA topoisomerase 2-mediated relaxation of supercoiled pBR322 DNA at 10 uM after 30 mins by ethidium bromide staining based agarose gel electrophoresis
# Details: not given
# Method in brief: as §2
row,SMILES,topoisomerase 2 inhibition (active/not active)
1,CN(C)CCCO/N=C1\c2ccccc2-c2nc3c(C(=O)NCCN4CCCC4)cccc3nc21.Cl,Active
2,CN(C)CCCO/N=C1\c2ccccc2-c2nc3c(CN4CCCC4)cccc3nc21.Cl,inactive
3,CN(C)CCCO/N=C1\c2ccccc2-c2nc3c(C(=O)NCCN4CCOCC4)cccc3nc21.Cl,inactive
